Test: Toxicity liver stage against HepG2, at 10uM
Type: cell-based
Set-up: test concentration 10 uM, cell line HepG2-A16-CD81EGFP
Conditions: human, HepG2-A16-CD81EGFP cells; read-out: INHIBITION
Procedure, shortened: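 Uninfected HepG2-A16-CD81EGFP cells, 3 × 10^3 per well, 1536-well, plated on prespotted compound at 10 μM final, parasite-free screening media added to match infected plates; puromycin 10 μM positive, DMSO 0.5% negative; run in parallel with 48 h PbLuc assay at 37 °C, 5% CO2; viability by CellTiter-Glo luminescence, normalized to controls.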

Compound	cytotoxicity at 10 µM [%]
O=C1N(Cc2ccccn2)C[C@H]2CN(C3CCOCC3)CCN12	7.94
C=C(C)COc1cccc(C(=O)NC(C)c2nnn[nH]2)c1 (stereo not drawn)	-8.32
CCN(CC)Cc1cc(C(=O)N2CCCC(O)(CO)C2)c(C)o1 (stereo not drawn)	7.87
C[S+]([O-])CCCNCc1cc(F)ccc1Br (stereo not drawn)	0.732
Fc1cnc(N2CCO[C@H]3CN(CC4CCC4)C[C@H]32)nc1	-8.71
Cc1ccc(C(=O)NCc2ccnc(N(C)C)c2)c(C)c1	-11.1
O=C(NCC1CC1)[C@@H]1CC[C@@H]2[C@@H](CCN2CCOCc2ccccc2)O1	-112
c1ccc(-c2cnc(CN3CCCC3Cn3cncn3)o2)cc1 (stereo not drawn)	-5.82
Cc1ccc(S(=O)(=O)NC(C)(C)CN)c(F)c1	-8.73
CC(=O)c1cc(CC(=O)NCc2ccc(F)cc2)cs1	-18.7
CC(C)c1nn(C)c(N2CCOCC2)c1CNCCS(C)(=O)=O	-8.36
Nc1nnc(CCCNC(=O)c2ccc(C3CCCNC3)cc2)s1 (stereo not drawn)	-1.28
Oc1c(F)cc(CNc2cccc(-c3nnc[nH]3)c2)cc1F	-44.2
O=C(O)Cn1ccc(=O)c2cc(Cl)ccc21	-17.1
N#CC1(NC(=O)CNCCn2cccn2)CCCCC1	-7.5
CCS(=O)(=O)N1CCN(c2cc(-n3cnc(C)c3C)nc(C)n2)CC1	0.599
CC(C)Nc1cc(N2CCC(n3cc(CCO)nn3)CC2)ncn1	16.3
COc1ccc2c(c1)C(C(=O)NCCN1CCNC1=O)CC(=O)N2 (stereo not drawn)	-1.13
O=C(CC1CCCC1)NCCn1ccc(-c2ccccn2)n1	5.5
COc1ccc(-n2ccc(C(=O)NCCn3ccnc3)n2)cc1	-7.2
CCN(C(=O)CN1CCCC1c1cccs1)c1ccccc1C (stereo not drawn)	3.7

Compound	cytotoxicity at 10 µM [%]
O=C(c1ccc(Cl)s1)N1CC(c2nc(-c3ccc[nH]c3=O)no2)C1	-1.26
CCOC[C@@H]1CCC[C@@]12CN(Cc1cccnc1)CCO2	-65.7
O=C(C1CC1)N1CCC2(CCN(Cc3cccc(F)c3)CC2)CC1	-4.07
Cc1noc(C(C)C)c1C(=O)NCc1cc(F)cc(F)c1	-5.54
O=C(c1ccncc1)N1CCN(C(=O)c2coc3ccccc23)CC1	4.27
CCn1ccnc1SCCn1cnc2ccsc2c1=O	-2.9
CCCN1CCCN(C(=O)Nc2ccc3c(c2)OCO3)CC1	-4.92
Cc1nc(O)c2nnn(C[C@H]3CCCN3C(=O)CCC3CCCC3)c2n1	5.02
Fc1cnccc1CN1CCC2(CCNCC2)C1	-123
CCN(C(=O)COC)C(c1cccnc1)c1cc(C)cc(C)c1 (stereo not drawn)	-20.9
COCCN1CCC(CNc2nccc(-c3cnn(C)c3)n2)CC1	-130
Cc1oc(-c2ccoc2)nc1CN1CCCCC1CCc1ccccc1 (stereo not drawn)	-1.48
COCCC(C)NC(=O)c1cc(Br)c2c(c1)OCCO2 (stereo not drawn)	-13.4
CC(CNC(=O)c1c[nH]nn1)Oc1cccc(Br)c1 (stereo not drawn)	-10.3
Cc1cnn(CC2CCCCN2CC(=O)Nc2c(C)n[nH]c2C)c1 (stereo not drawn)	1.8
CC(NC(=O)c1cccc(CCC(C)(C)O)c1)c1nnc(N)s1 (stereo not drawn)	1.16
O=C(c1cc[nH]n1)N1CCCC1C1CCN(Cc2ccccc2)CC1 (stereo not drawn)	1.98
Clc1ccc(-c2nc(CN3CCCC3Cn3cncn3)co2)cc1 (stereo not drawn)	-1.66
CCCc1cc(=O)[nH]c2nnc(SCC(C)=O)n12	7.29
Cn1c(C(=O)Nc2nc[nH]n2)cc2ccccc21	1.24
Cc1nc(C)n(CC2CCCN2CC(=O)Nc2nncs2)n1 (stereo not drawn)	14.3

Compound	cytotoxicity at 10 µM [%]
O=S(=O)(Cc1ccccc1F)NCCN1CCOCC1	24.8
CCc1nc(CC(=O)N2CCC(C(=O)N(CC)CC)CC2)cs1	-1.42
CC(NCc1cccn1C)c1noc(-c2ccc(Cl)cc2)n1 (stereo not drawn)	5.07
CN(C)Cc1ccc(N2CCN(CCOCC(F)(F)F)CC2)nc1	1.25
Cc1nc(=O)c2ccccc2n1C1=CCN(CC(=O)N2CCCC2)CC1	-7.45
COc1cc(I)c(Cl)cc1C(=O)N(C)CC(=O)NC(C)(C)C	15.4
COC(=O)CNC(=O)c1cn(-c2ccccn2)c(=O)c2ccccc12	0.0537
Cc1ncsc1CNc1cc(N2CCCC2CO)ncn1 (stereo not drawn)	-12.5
COc1cccc(CC(=O)N2CCN(C)c3ncccc3C2)c1	2.33
CSC1(CNC(=O)NC(C)c2ccc(F)cc2)CCOCC1 (stereo not drawn)	6.88
COc1ccc(S(=O)(=O)C(F)(F)F)cc1NC(=O)CSCC#N	-2.72
O=C(Cn1cccn1)N1CCC(Oc2cnccn2)CC1	7.11
Cc1cnc(N2CC3(CCN(C(=O)c4ccoc4)C3)C2)nc1	-10.1
O=C(CN1C=Nc2ccccc2S1(=O)=O)NCc1ccccc1	-3.95
CC(C)C[C@H](NC(=O)CNC(=O)OC(C)(C)C)C(=O)OC(C)(C)C	11.9
CN(C)C(=O)C1CCC2(CCN(C(=O)Nc3ccc(F)cc3)CC2)O1 (stereo not drawn)	-111
Cn1nc(CNC(=O)C2CCCC2)cc1C1CC1	-0.265
Cc1cc(C(=O)N(Cc2c(C)nn(C)c2C)C(C)C)nc(C)n1	-9.85
CN(C)C(=O)c1cnc2n1CCN(Cc1ccccc1)C2	7.05
COc1ccc(C(C)N2CCC(OC)CC2)cc1Cl (stereo not drawn)	-53.2
O=C(c1cncnc1)N1CCCC(c2nccs2)C1 (stereo not drawn)	6.55

Compound	cytotoxicity at 10 µM [%]
O=C(NC1CC(=O)N(C2Cc3ccccc3C2)C1)c1csnn1 (stereo not drawn)	2.96
CN1CCCC[C@@H]2[C@H]1[C@@H](c1ccccc1)CCN2C(=O)c1ccccc1	-4.3
CCCN1CCC(c2nc3ccc(-c4cccc(OC)c4)cn3n2)CC1	-113
O=C(Cc1ccccc1)N1CCC2(CC(=O)N(c3cccc(F)c3)C2)C1 (stereo not drawn)	-0.557
CN(C)C(=O)c1cn2cc(-c3cccc(Cl)c3)n(CC3CC3)c(=O)c2n1	-1.62
CCOc1cc(C)nc(N2CCN(C(=O)CC)CC2)n1	-6.68
c1coc(-c2nc3c(c(N4CCCN5CCC[C@H]5C4)n2)CCNCC3)c1	-9.88
Cc1cnc(CNc2ncc(C)c(-c3cnn(C)c3)n2)cn1	7.86
C[C@@H]1CN(C(=O)c2cc(Cn3cnc4ccccc43)on2)C[C@H](C)O1	1.69
COCCN1CCc2ncnc(-c3ccccc3)c2CC1	9.99
CCn1cncc1CNc1ccc(-c2nc(CC(C)C)no2)cn1	-9.07
CC1CCN(c2ccc(=O)n(CC(=O)N(C)Cc3ccccc3)n2)CC1	4.84
CC(CC(=O)c1ccco1)NC(=O)c1ccon1 (stereo not drawn)	-17.9
NC(=O)c1cnc(NC2CC2)nc1CCNC(=O)Cc1ccccc1	4.44
Cc1nc(O)cc(CCNC(=O)C2CC(=O)N(CC(C)C)C2)n1 (stereo not drawn)	-8.11
O=C(C1CCCCC1)N1CCCC([C@@H]2C[C@H](C(F)F)n3ncnc3N2)C1 (stereo partly drawn)	1.4
CC/C=C(/C)C(=O)NS(=O)(=O)c1ccc(C#N)cc1C(F)(F)F	11.8
O=C1CCC2(CCC(NC(=O)NCc3ccccc3)CC2)N1 (stereo not drawn)	-0.0957
COCCn1cnnc1Cn1ccnc1-c1ccoc1	-2.66
COCCO[C@H]1CCN(C(=O)c2ccco2)[C@H]1Cc1cnn(C)c1	2.4
